Screening results (PubChem BioAssay)
The entries come from a sample that favours hits as a whole.
L major viab = Leishmania major promastigote growth inhibition. 200,000 compounds, 9% hits. Leishmania major promastigotes, resazurin fluorescence viability. inhibition, % at 10 µM; in the data active = inhibition above about 50%;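 note: promastigotes grown with compound for 44 hours at 28 °C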
HSF-1 act = increases HSF-1 driven luciferase reporter signal | NIH3T3-HGL HSF-1 luciferase reporter, MG132, 8 h; 100% = twice DMSO control signal | activation, % at 9 µM | 300,000 compounds, 1.7% hits;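 active = mean replicate activation of at least 50% with a set share of replicates each reaching 50%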;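 note: 0% = median of the neutral control wells and 100% = twice that signal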
T cruzi repl = T. cruzi replication inhibition; 300,000 compounds, 1.4% hits; inhibition, % (test concentration not listed); T. cruzi beta-gal in NIH3T3, luminescence, 90 h;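 active = mean inhibition across valid replicates above about 55%, limit read from the data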;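 note: signal also drops with host cell toxicity which is not excluded here; 0% = plate median of DMSO wells and 100% = zero luminescence signal; higher percent means less beta-gal luminescence so fewer parasites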
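Assay system: NIH/3T3 fibroblasts plus reporter T. cruzi. Amount: NIH/3T3 cells, 5,000 per well. Buffer or medium: DMEM, 2% fetal bovine serum. Doses: compound pinned at 50 nL/well, DMSO. Schedule: ≥90 h infection period, 3 h prior cell attachment. Signal: luminescent β-galactosidase signal after 60 min lysis. Read-out: parasite load inhibition, %.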
Hsp70 act = switches on Hsp70 transcription | HeLa Hsp70 promoter luciferase reporter, luminescence; scaled: vehicle 0, proteasome-inhibitor control 100% | activation, % at 10 µM | 200,000 compounds, 0.04% hits;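 active = activation above the mean across all tested compounds plus 3 SD, cutoff set per campaign, cut at about 5.5% in these data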;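 note: 100% = MG132 at 30 µM as the positive control and 0% = DMSO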
HSF1 inh = HSF1 inhibition | NIH3T3-HGL HSE-luciferase, MG132-induced, luminescence 8 h; stronger effect = lower value | 300,000 compounds, 0.77% hits | activity change, negative = inhibition, % at 7.5 µM (by protocol) | AID 2098;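 active = more than half of replicate wells show activity change below -50%, luminescence cut by over half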;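 note: luciferase reports HSF-1 transcriptional activity via heat shock element; 0% = median of DMSO wells and -100% = zero luminescence signal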
* = called active by the depositor; nt = not tested or not shown.

SMILES | L major viab | HSF-1 act | T cruzi repl | Hsp70 act | HSF1 inh
CCCCN(CCCC)CC(O)CN(c1cc([N+](=O)[O-])ccc1OC)S(=O)(=O)c1ccccc1 (configuration not stated) | 71* | 11 | 20 | 0 | 4
O=C/C(=C\Nc1ccccn1)c1nc2ccccc2o1 | 73* | 23 | -20 | 0 | 9
Nc1nc2c(s1)CCc1c-2cnn1-c1ccccc1 | 9 | 72* | -11 | 0 | 53
Cc1cccc(C2CC(c3ccc(Br)cc3)Nc3nc(N)nn32)c1 (configuration not stated) | 73* | -3 | 27 | 0 | -8
COc1ccc(C(NC(=O)C(C)C)c2c(O)ccc3ccccc23)cc1 (configuration not stated) | 96* | 18 | -17 | 0 | -1
CC(C)(C)c1ccc(Cn2cnc(-c3ccc([N+](=O)[O-])cc3)c2)cc1 | 89* | 28 | 31 | 0 | 22
CCOC(=O)C1CCCN(C(=O)c2ccc(Cl)c(S(=O)(=O)N3CCCCC3)c2)C1 (configuration not stated) | -4 | 79* | 17 | 0 | 24
CSc1ccccc1NC(=S)Nc1ccc(S(N)(=O)=O)cc1 | 2 | 54* | -13 | 0 | 13
CCN(CC)CC(=O)Nc1c(C)cc(C)cc1C | -3 | nt | -5 | nt | nt
COCCN(CCOC)c1cc(C)c(C#N)c2nc3ccccc3n12 | -3 | 22 | -7 | 0 | -8
O=C(Nc1nc2ccccc2s1)c1ccccc1 | 22 | 38 | -1 | 0 | 27
Cc1ccc(NC(=O)CCNC(=O)Cn2cnc3ccccc3c2=O)cc1F | nt | 11 | -9 | nt | -1
CC(C)(C)c1ccc(NC(=O)Cn2cnc3cc([N+](=O)[O-])ccc3c2=O)cc1 | 10 | 13 | 72* | 0 | 3
O=C(CCN1C(=O)/C(=C\c2ccccc2)SC1=S)NNC(=O)c1ccccc1O | nt | 13 | 9 | nt | 7
O=C(Cc1ccc(Br)cc1)N1CCN(c2ccccc2O)CC1 | -7 | 24 | 3 | 0 | 18
CCc1ccc(-c2cc(C(=O)NN3CCOCC3)c3ccccc3n2)cc1 | 5 | 13 | 0 | 0 | 16
CCOC(=O)c1sc(Nc2nc3c(OC)cccc3s2)nc1C | 73* | 26 | 14 | 0 | 27
O=C(Nc1cccnc1)c1ccc(S(=O)(=O)N2CCCCCC2)cc1 | 6 | -7 | -7 | 0 | -3
O=C(c1ccco1)N1CCN(Cc2cc(=O)c(OCc3ccc([N+](=O)[O-])cc3)co2)CC1 | nt | 0 | 5 | nt | -7
CN(C)c1ccc(NC(=O)Cc2ccccc2)c2ccccc12 | nt | 13 | -9 | nt | 1
CCN1/C(=C/c2ccc3cc(C)ccc3[n+]2CC)Sc2ccc3sccc3c21 | nt | 23 | 60* | nt | 14
Cc1c(NC(=O)c2ccc(C(C)(C)C)cc2)cccc1[N+](=O)[O-] | -8 | 72* | 12 | 0 | 41
CCOc1ccc(CCNC(=O)COC(=O)c2ccccc2O)cc1OCC | 82* | 9 | -4 | 0 | 4
Cc1ccc(-n2c(SCC(=O)NCCN3C(=O)CSC3=O)nnc2-c2ccccc2)cc1 | 62* | 7 | 9 | 0 | -2
O=[N+]([O-])c1cc(C(F)(F)F)cc([N+](=O)[O-])c1NCCN1CCNCC1 | nt | 19 | 21 | nt | 1
SMILES | L major viab | HSF-1 act | T cruzi repl | Hsp70 act | HSF1 inh
Cc1cccc(CN(CC(=O)N/N=C/c2ccco2)S(=O)(=O)c2ccc(Cl)cc2)c1 | 1 | 5 | -2 | 0 | -1
Nc1sc(-c2ccccc2)cc1-c1n[nH]c(=S)n1C1CCCCC1 | nt | 84* | -33 | nt | 72
Cc1cccc(N2C(=O)CC(N3CCN(Cc4ccc5c(c4)OCO5)CC3)C2=O)c1 (configuration not stated) | -3 | -3 | 8 | 0 | 2
CCN(CC)CC#CCC(O)(c1ccccc1)c1ccc(Br)cc1 (configuration not stated) | 46 | -6 | 20 | 0 | 0
COc1ccc(Cl)cc1C(=O)Nn1c(C)nc2ccccc2c1=O | -3 | -17 | -3 | 0 | -12
O=C(Nc1ccccc1)N1CCCN(Cc2ccccc2F)C1 | 8 | 17 | 11 | 0 | -5
CCOC(=O)c1oc2c(CN3CCN(C)CC3)c(O)ccc2c(=O)c1-c1ccccc1OC | -6 | 6 | 4 | 0 | -7
COc1cc(C(=O)N(C)C2CCCN(Cc3ccccc3F)C2)cc(OC)c1OC (configuration not stated) | nt | -81 | 1 | nt | -77*
CC(C)c1ccc(C(=O)NCc2ccc(Cl)cc2)cc1 | -7 | 57* | -6 | 1 | 25
COc1ccc2c(c1)c(C(=O)N/N=C/c1cccc(O)c1)c(C)n2C | 10 | -12 | -15 | 0 | 3
O=[N+]([O-])c1ccc(NCCCNS(=O)(=O)c2ccccc2)cc1 | 17 | nt | -4 | 0 | nt
CC(C)Oc1ccc(C(CC(=O)N(C)CCC#N)c2ccc(F)cc2)cc1 (configuration not stated) | 53* | 8 | 3 | -1 | -3
COc1ccc(-c2nc3c(c(=O)[nH]c(=O)n3Cc3ccccc3)n2Cc2ccccc2)cc1 | 99* | 27 | 61* | 0 | 18
CN(C)c1ccc(/C=N/Nc2nncc3ccccc23)cc1 | nt | 42 | 8 | nt | 6
CC1CC(N(C(=O)C2CC2)c2ccccc2)c2ccccc2N1C(=O)C1CC1 (configuration not stated) | -2 | 44 | 7 | 0 | 8
CCc1ccc(OCC(=O)N/N=C/c2cc([N+](=O)[O-])ccc2N2CCOCC2)cc1 | 78* | -5 | 0 | 0 | -3
COc1ccc(C(=O)/C=C2/C(=O)Nc3ccccc32)cc1 | nt | -14 | -4 | nt | -2
Cc1ccc(NC(=O)c2ccc(=O)n(CC(=O)Nc3ccccc3)n2)cc1 | nt | 1 | -22 | nt | 0
CCOc1ccc(CN2CCN(C3CCC3)CC2CCO)cc1 (configuration not stated) | nt | 0 | -2 | nt | -7
Nc1cc(-c2ccco2)no1 | -3 | 72* | -30 | 0 | 37
CC(C)OCCCn1c(=N)c(C(N)=S)cc2c(=O)n3ccccc3nc21 | 100* | 17 | 69* | 0 | 9
COc1ccc(NS(=O)(=O)c2ccc(C)c(C(=O)NCC(c3ccco3)N3CCCCC3)c2)cc1 (configuration not stated) | nt | 3 | 1 | nt | 2
CCNc1ccc(S(=O)(=O)N(C)C)cc1NCC(=O)Nc1ccccc1Br | 16 | 115* | -4 | 0 | 55
